How the values were obtained:
[1] = melting temperature; fluorescence melt of hairpins on a sequencing array, two-state fit, raised by 9.35 °C to match UV melts; details: sodium 0.088 M
In short: (§1)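 Cy3 fluorescence of library hairpins on a sequenced MiSeq flow cell, with annealed Cy3 and quencher oligos, was imaged in 50 mM Na-HEPES pH 8.0, 25 mM NaCl in 2.5 °C steps up to 60 °C. Signals were normalised to pre-quench Cy3 and to control variants. Melting temperature and folding enthalpy came from bootstrapped two-state fits, inverse-variance combined over four replicates. Fitted temperatures were raised by 9.35 °C to match UV melts.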

[2] = folding enthalpy; higher = less favourable; fluorescence melt of hairpins on a sequencing array, two-state fit; details: sodium 0.088 M
In short: as §1

Sequence	Tm [1]	folding enthalpy [2]
GTATAACGAAAGTTTTAC (((.(((....))).)))	34.7 °C	-20.8 kcal/mol
GCCTCAGGAAACCGAGGC (((((.(....).)))))	53.5 °C	-45.1 kcal/mol
GATCACATCAGTGATC ((((((....))))))	58.4 °C	-42.1 kcal/mol
GCTGAGCGAAAGCTAAGC (((.(((....))).)))	56.1 °C	-50.4 kcal/mol
GGTCAGTCGAAAGACACC (((..(((....))))))	32.9 °C	-13.3 kcal/mol
GCTCCGGGAAACCGGAAC (.(((((....))))).)	43.2 °C	-12.4 kcal/mol
GATCCGTGACGGATC ((((((...))))))	59.9 °C	-38.3 kcal/mol
GATCGATCTGTCGATC ((((((....))))))	53.1 °C	-45.2 kcal/mol
GTACCCGGAAACAGGTAC (((((.(....).)))))	39.4 °C	-25.7 kcal/mol
GCGCACCGAAAGGTCGC (((.(((....))))))	67 °C	-25.7 kcal/mol
CGCCAACGGAAACGTGCG (((..(((....))))))	45.5 °C	-26 kcal/mol
CGAGCGGAAACGCGTTCG ((((((....)))..)))	49.9 °C	-12.6 kcal/mol
GTCACCGGAAACGGCGAC (((.(((....))).)))	54.5 °C	-40.6 kcal/mol
GCTGAAGGAAACTTTGGC ((..(((....)))..))	33 °C	-20 kcal/mol
GATCTGAAAACAGATC ((((((....))))))	42.8 °C	-27.5 kcal/mol
GAGACCGGAAACGGTCCC (.(((((....))))).)	46.9 °C	-10.2 kcal/mol
GATCTACTTTAGATC ((((((...))))))	41.7 °C	-30.1 kcal/mol
GATCGGTACCCCGATC ((((((....))))))	54.4 °C	-42.5 kcal/mol
GCGTATCGACGC ((((....))))	52.6 °C	-18.9 kcal/mol
GCGGCAACGAAAGTTCGC (((..(((....))))))	45.1 °C	-21.3 kcal/mol
GCGCGCGAAAGCGTCCGC ((((((....)))..)))	53 °C	-14.9 kcal/mol
GGAGACGAAAGTCTTCC ((((((....))).)))	50.9 °C	-18 kcal/mol
GCAAAATCGAAAGATTGC (((..(((....))))))	38.5 °C	-20.6 kcal/mol

Sequence	Tm [1]	folding enthalpy [2]
GGCCCGTCGAAAGACGCC (((..(((....))))))	37 °C	-8.97 kcal/mol
GACCGTGGAAACACAGTC (((.(((....))).)))	40.5 °C	-23.8 kcal/mol
GATCCCCTTTGGGATC ((((((....))))))	61 °C	-33.9 kcal/mol
GATCGAACAATCGATC ((((((....))))))	47.4 °C	-31.3 kcal/mol
GTAATTCCGAAAGGATAC (((..(((....))))))	28.2 °C	-10.6 kcal/mol
GCGGTATTCCGC ((((....))))	56.4 °C	-30.6 kcal/mol
GTGGAAGAAATTCCAC ((((((....))))))	51.8 °C	-34.8 kcal/mol
GGTCTGAAAAGACC (((((....)))))	61.7 °C	-31.1 kcal/mol
GTGTTACGAAAGTATCAC (((.(((....))).)))	46.8 °C	-30.7 kcal/mol
GTCAGCGAAAGCTAGGAC ((((((....)))..)))	40 °C	-14.1 kcal/mol
GATCCCAGAGGGATC ((((((...))))))	68.5 °C	-34.2 kcal/mol
GCCTGGCGAAAGCCCCGC ((..(((....)))..))	36.3 °C	-8.33 kcal/mol
GCCTGATCGAAAGATGGC (((..(((....))))))	41.9 °C	-25.2 kcal/mol
GATCGATGACTCGATC ((((((....))))))	49.5 °C	-30.5 kcal/mol
GCCACCGAAAGGTCCGGC ((((((....)))..)))	46.8 °C	-17 kcal/mol
GCAGGCGGAAACGCCTAC (.(((((....))))).)	43.9 °C	-9.53 kcal/mol
GATCTCGCGTGAGATC ((((((....))))))	53.8 °C	-34.7 kcal/mol
GCGAGTGGAAACACCCGC (((.(((....))).)))	51.9 °C	-26.4 kcal/mol
GGTGACGGAAACGTCGTC (..((((....))))..)	42 °C	-13.9 kcal/mol
GATTGCGAAAGCAGGATC ((((((....)))..)))	30.1 °C	-10.9 kcal/mol
GTGGTCGAAAGACCCCAC ((((((....)))..)))	38 °C	-9.79 kcal/mol
GAGGGTACGAAAGTACTC (((..(((....))))))	36.9 °C	-11.9 kcal/mol
GCGAAGATCGC ((((...))))	49.5 °C	-13.7 kcal/mol

Sequence	Tm [1]	folding enthalpy [2]
GTCTCGCGAAAGCGGAC (((.(((....))))))	53.7 °C	-16.9 kcal/mol
GGTAACGAAAGTTCTACC ((((((....)))..)))	28.2 °C	-13.9 kcal/mol
GATGCCGGAAACAGCATC (((((.(....).)))))	46 °C	-36.8 kcal/mol
GAGCGGCGAAAGCCTCTC (((.(((....))).)))	51.7 °C	-20.5 kcal/mol
GATCAATCAGTTGATC ((((((....))))))	44.4 °C	-29.6 kcal/mol
GATCGTCCGCACGATC ((((((....))))))	54.4 °C	-39.6 kcal/mol
GGTAAGGGAAACTTTACC (((((.(....).)))))	36.4 °C	-21.3 kcal/mol
GCGGAGCGAAAGCTGTGC ((..(((....)))..))	51 °C	-14.2 kcal/mol
GGGCGTCGAAAGACACCC (((.(((....))).)))	58.9 °C	-43.8 kcal/mol
GATCACGGTGTGATC ((((((...))))))	61.3 °C	-30.5 kcal/mol
GCCAAGCGAAAGCCTTGC ((.(.((....)).).))	33.9 °C	-13.6 kcal/mol
GCGCTCGAAAGAGGACGC ((((((....)))..)))	50 °C	-23.7 kcal/mol
GAGTACACGAAAGTGCTC (((..(((....))))))	33.7 °C	-14.9 kcal/mol
GCAGGGGGAAACCCCCGC ((.((((....)))).))	61.6 °C	-14.5 kcal/mol
GGGTATGAAAATACCC ((((((....))))))	57.6 °C	-35.4 kcal/mol
GCGTAGCGAAAGCACCGC (((..((....))..)))	47.8 °C	-10.6 kcal/mol
GCCTGGCGAAAGCAACGC ((.(.((....)).).))	23.9 °C	-4.54 kcal/mol
GACAAGGGAAACCTTGTC (((((((....)))))))	59.4 °C	-40.4 kcal/mol
GATCTATCAATAGATC ((((((....))))))	42.8 °C	-33.6 kcal/mol
GCACTGGGAAACCAGTAC (.(((((....))))).)	38.1 °C	-14.9 kcal/mol
GTATGTGGAAACACATAC (((((((....)))))))	56 °C	-42.4 kcal/mol
GTCCAGCGAAAGCTTGAC (((.(((....))).)))	49.1 °C	-26.2 kcal/mol
GCCACGCGAAAGCGCTGC ((..(((....)))..))	37.4 °C	-11 kcal/mol
